Reference: ChEMBL document CHEMBL1153622, “Antiviral evaluation of N-amino-1,2,3-triazoles against Cantagalo virus replication in cell culture” (Eur J Med Chem, 2009)
Activity calls are given as the source filed them. No cut-off for these calls is given here.

Assays:
Cantagalo virus [1] = assay: Antiviral activity against Cantagalo virus in african green monkey BSC40 cells assessed inhibition of viral plaque number at 50 uM after 48 hrs post infection; type: functional; settings: BSC-40, 48 h
Cantagalo virus [2] = assay: Antiviral activity against Cantagalo virus in african green monkey BSC40 cells assessed inhibition of viral yield at 50 uM after 24 hrs post infection by plaque assay; type: functional; settings: BSC-40, 24 h
[3] = Cytotoxicity against african green monkey BSC40 cells assessed as cell viability at 50 uM for 24 hrs by neutral red assay; type: cell-based, BSC-40; settings: chlorocebus aethiops, read-out: Activity
Procedure, shortened: (§1)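 Confluent BSC-40 cells exposed to compound for 24 h at 37 °C, 0.5% DMSO control. Neutral red (50 µg/mL) added for 3 h at 37 °C, then 50% methanol with 1% acetic acid for 20 min at room temperature. OD 490 nm read; uptake proportional to viable cells.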

Vaccinia virus = assay: Antiviral activity against Vaccinia virus; type: functional, organism-based; settings: Orthopoxvirus vaccinia
Cowpox virus = assay: Antiviral activity against Cowpox virus; type: functional, organism-based
[4] = Cytotoxicity against african green monkey BSC40 cells assessed as non-viable cells at 50 uM for 24 hrs by neutral red assay; type: cell-based; settings: chlorocebus aethiops, bsc-40, 24 h; procedure, shortened: as §1
[5] = Cytotoxicity against african green monkey BSC40 cells assessed as non-viable cells at 100 uM for 24 hrs by neutral red assay; type: cell-based; settings: chlorocebus aethiops, bsc-40, 24 h; procedure, shortened: as §1
Cantagalo virus [6] = assay: Antiviral activity against Cantagalo virus replication in BSC-40 cells assessed as inhibition of viral protein accumulation at 50 uM after 24 hrs post infection by Western blot; type: functional, organism-based
Cantagalo virus [7] = assay: Antiviral activity against Cantagalo virus replication in african green monkey BSC40 cells assessed as inhibition of viral protein accumulation after 24 hrs post infection by Western blot; type: functional, organism-based; settings: BSC-40
Cantagalo virus [8] = assay: Antiviral activity against Cantagalo virus in african green monkey BSC40 cells assessed as inhibition of viral protein accumulation at 100 uM after 24 hrs post infection by Western blot; type: functional, BSC-40; parameters: scale not given: the % may be the effect or the level left
Cantagalo virus [9] = assay: Antiviral activity against Cantagalo virus in african green monkey BSC40 cells assessed inhibition of viral yield at 100 uM after 24 hrs post infection by plaque assay; type: functional, BSC-40; parameters: scale not given: the % may be the effect or the level left
Cantagalo virus [10] = assay: Antiviral activity against Cantagalo virus in african green monkey BSC40 cells assessed inhibition of viral plaque formation at 100 uM after 48 hrs post infection; type: functional; settings: BSC-40, 48 h
[11] = Cytotoxicity against african green monkey BSC40 cells assessed as reduction in cell viability at 100 uM for 24 hrs by neutral red assay; type: cell-based; settings: chlorocebus aethiops, bsc-40, 24 h; procedure, shortened: as §1
[12] = Cytotoxicity against african green monkey BSC40 cells assessed as change in cell morphology at 100 uM for 24 hrs by neutral red assay; type: cell-based; settings: chlorocebus aethiops, bsc-40, 24 h

Cc1c(C(=O)NN)nnn1Nc1ccc(Br)cc1
inhibition at 50 µM (Cantagalo virus [1]): 8.4%

CCOC(=O)c1nnn(Nc2ccccc2)c1C
inhibition at 50 µM (Cantagalo virus [1]): 15.2%

Cc1c(C(=O)NN)nnn1Nc1ccccc1
inhibition at 50 µM (Cantagalo virus [1]): 6.1%

Cc1c(C(=O)NN)nnn1Nc1ccc(Cl)cc1
inhibition at 50 µM (Cantagalo virus [1]): 3.79%

CCOC(=O)c1nnn(Nc2cc(Cl)ccc2Cl)c1C
inhibition at 50 µM (Cantagalo virus [1]): 47.2%
inhibition at 50 µM (Cantagalo virus [2]): 67.5%
viability at 24 h, 50 µM [3]: 60%

Cc1c(C(=O)NN)nnn1Nc1cc(Cl)ccc1Cl
inhibition at 50 µM (Cantagalo virus [1]): 9.71%

CCOC(=O)c1nnn(Nc2ccc(F)cc2)c1C
inhibition at 50 µM (Cantagalo virus [1]): 9.42%

CCOC(=O)c1nnn(Nc2ccc(Cl)cc2)c1C
inhibition at 50 µM (Cantagalo virus [1]): 11%

Nc1ccn(C[C@@H](CO)OCP(=O)(O)O)c(=O)n1 [CIDOFOVIR]
EC50 (Vaccinia virus): 10 µM

O=C(NN1C(=O)[C@@H]2[C@@H]3C=C[C@@H]([C@H]4C[C@@H]34)[C@@H]2C1=O)c1ccc(C(F)(F)F)cc1 [TECOVIRIMAT]
EC50 (Vaccinia virus): < 0.5 µM
EC50 (Cowpox virus): < 0.5 µM

Cc1c(C(=O)NN)nnn1Nc1ccc(F)cc1
inhibition at 50 µM (Cantagalo virus [1]): 48.3%
inhibition at 50 µM (Cantagalo virus [2]): 55.7%
Activity [4]: 10%
Activity [5]: 30%
Activity (Cantagalo virus [6]): Active
Activity (Cantagalo virus [7]): Dose-dependent effect
Activity (Cantagalo virus [8]): 71.2%
Activity (Cantagalo virus [9]): 80%

CCOC(=O)c1nnn(Nc2ccc(Br)cc2)c1C
inhibition at 50 µM (Cantagalo virus [1]): 34.4%
inhibition at 100 µM (Cantagalo virus [10]): 84.6%
Activity [11]: 52.6%
Activity [12]: Toxic
